Laboratory results taken from ChEMBL document CHEMBL1131598, “Synthesis and anticonvulsant activity of a new class of 2-[(arylalky)amino]alkanamide derivatives” (J Med Chem, 1998).

What was measured:
Mus musculus [1] = assay: Anticonvulsant potency using the intravenous-BIC (bicuculline) test in mice; format: functional
Method in brief: (§1)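 Male Crl:CD-1(ICR)BR mice (22-24 g) were dosed orally at 5 mL/kg 60 min before bicuculline 0.6 mg/kg, a dose giving tonic extensor convulsions in at least 97% of vehicle-treated mice. Protection from tonic extension was scored for each mouse. ED50 (95% confidence interval) was obtained by probit analysis, with 10-20 animals per dose.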

Mus musculus [2] = organism: Mus musculus; assay: Anticonvulsant potency using the maximal electroshock test in mice; format: functional
Method in brief: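 Male mice received intra-aural shocks through clip electrodes (0.7 s, 28 mA, 80 Hz pulse train, 0.4 ms pulses), a stimulus giving hindlimb tonic extension in at least 97% of controls. Compound was given orally 60 min or ip 30 min beforehand, at 5 mL/kg. Protection meant complete suppression of the hindlimb tonic extensor component. ED50 (95% confidence interval) was obtained by probit analysis, with 10-20 animals per dose.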

Mus musculus [3] = assay: Compound was tested for anticonvulsant potency using the 3-MPA (3-mercaptopropionic acid) test in mice upon peroral administration; format: functional; conditions: po
Method in brief: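 Male Crl:CD-1(ICR)BR mice (22-24 g) were dosed orally at 5 mL/kg 60 min before 3-mercaptopropionic acid 60 mg/kg sc, a dose convulsing at least 97% of vehicle-treated mice. The end point was hindlimb tonic extension. ED50 (95% confidence interval) was obtained by probit analysis, with 10-20 animals per dose.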

Mus musculus [4] = assay: Anticonvulsant potency using the PTX (picrotoxin) test in mice by peroral administration; format: functional; conditions: po
Mus musculus [5] = assay: Compound was tested for anticonvulsant potency using the STRY (strychnine) test in mice upon peroral administration; format: functional; conditions: po
[6] = Toxicity using neurological impairment measured by rotarod test in mice; conditions: mouse, in vivo
Method in brief: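 Trained male Crl:CD-1(ICR)BR mice (22-24 g) were dosed orally at 5 mL/kg 60 min before testing on a 3-cm rod rotating at 10 rpm. Falls during a 2-min period were counted. TD50, the dose making 50% of animals fall, was calculated by probit analysis, with 10-20 animals per dose.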

Mus musculus [7] = assay: Compound was tested for anticonvulsant potency using the intravenous-BIC (bicuculline) test in mice; 2 out of 20 mice exhibited anticonvulsant activity; format: functional
Mus musculus [8] = assay: Compound was tested for anticonvulsant potency using the intravenous-BIC (bicuculline) test in mice; 7 out of 20 mice exhibited anticonvulsant activity; format: functional
Mus musculus [9] = organism: Mus musculus; assay: Compound was tested for toxicity using neurological impairment measured by rotarod test in mice; format: functional
Method in brief: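 Trained male Crl:CD-1(ICR)BR mice, 22-24 g, dosed orally 60 min before being placed on a 3-cm rod turning at 10 rpm. Mice falling during a 2-min test were counted. Dosing volume 5 mL/kg, 10-20 animals/dose. TD50, the dose making 50% fall, by probit analysis with 95% confidence interval. Some values given as fraction affected at one dose.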

Mus musculus [10] = assay: Compound was tested for anticonvulsant potency using the intravenous-BIC (bicuculline) test in mice; 6 out of 20 mice exhibited anticonvulsant activity; format: functional
Mus musculus [11] = assay: Compound was tested for anticonvulsant potency using the intravenous-BIC (bicuculline) test in mice; 0 out of 20 mice exhibited anticonvulsant activity; format: functional
Mus musculus [12] = assay: Compound was tested for anticonvulsant potency using the intravenous-BIC (bicuculline) test in mice; 2 out of 10 mice exhibited anticonvulsant activity; format: functional
Mus musculus [13] = assay: Compound was tested for anticonvulsant potency using the intravenous-BIC (bicuculline) test in mice; compound at 200 mg/kg induced impaired gait, loss of the righting reflex, and impaired breathing; format: functional; method in brief: as §1
Mus musculus [14] = assay: Compound was tested for anticonvulsant potency using the intravenous-BIC (bicuculline) test in mice; 3 out of 20 mice exhibited anticonvulsant activity; format: functional

`NC(=O)CNCc1ccc(OCc2cccc(Cl)c2)cc1` gave an ED50 (Mus musculus [1]) of 107 mg/kg and an ED50 (Mus musculus [2]) of 28.5 mg/kg.
`NC(=O)CNCCc1ccccc1` gave an ED50 (Mus musculus [1]) of 286 mg/kg.
Work on `C[C@@H](NCc1ccc(Oc2ccccc2)cc1)C(N)=O` yielded an ED50 (Mus musculus [1]) of 64 mg/kg and an ED50 (Mus musculus [2]) of 41.5 mg/kg.
`C[C@@H](NCc1ccc(OCc2cccs2)cc1)C(N)=O` showed an ED50 (Mus musculus [1]) of 61.6 mg/kg.
Molecule `C[C@@H](NCc1ccc(OCc2ccc(F)cc2)cc1)C(N)=O` has an ED50 (Mus musculus [1]) of 132 mg/kg and an ED50 (Mus musculus [2]) of 16.3 mg/kg.
`C[C@@H](NCc1ccc(NCc2ccccc2)cc1)C(N)=O` gave an ED50 (Mus musculus [3]) of 16.3 mg/kg, an ED50 (Mus musculus [4]) of 37.5 mg/kg and an ED50 (Mus musculus [5]) of 50.3 mg/kg. The ED50 (Mus musculus [1]) was 9.3 mg/kg, the TD50 [6] was 217 mg/kg and the ED50 (Mus musculus [2]) was 11.5 mg/kg.
For `C[C@@H](NCc1ccc(SCc2ccccc2)cc1)C(N)=O`, the ED50 (Mus musculus [1]) was 24.8 mg/kg, the TD50 [6] was 633 mg/kg and the ED50 (Mus musculus [2]) was 8.6 mg/kg.
Work on `CNC(=O)[C@@H](Cc1ccccc1)NCc1ccc(OCc2ccccc2)cc1` yielded an ED50 (Mus musculus [7]) greater than 400 mg/kg.
With `NC(=O)COCc1ccc(OCc2cccc(Cl)c2)cc1` the ED50 (Mus musculus [8]) was greater than 400 mg/kg.
With `O=C1NC(=O)C(c2ccccc2)(c2ccccc2)N1` [PHENYTOIN] the ED50 (Mus musculus [3]) was 11.3 mg/kg, the ED50 (Mus musculus [4]) was greater than 100 mg/kg and the ED50 (Mus musculus [5]) was greater than 200 mg/kg. It also gave an ED50 (Mus musculus [1]) of 42.1 mg/kg, a TD50 (Mus musculus [9]) of 243 mg/kg and an ED50 (Mus musculus [2]) of 3.8 mg/kg.
For `NC(=O)[C@@H](CO)NCc1ccc(OCc2ccccc2)cc1`, the ED50 (Mus musculus [1]) was 133 mg/kg.
Work on `CNC(=O)[C@@H](NCc1ccc(OCc2ccccc2)cc1)C(C)C` yielded an ED50 (Mus musculus [1]) of 55.4 mg/kg.
`O=C(CNCc1ccc(OCc2cccc(Cl)c2)cc1)OCc1ccccc1` showed an ED50 (Mus musculus [10]) greater than 400 mg/kg.
With `C[C@@H](NCc1ccc(OCCCc2ccccc2)cc1)C(N)=O` the ED50 (Mus musculus [3]) was 16.2 mg/kg, the ED50 (Mus musculus [4]) was 35.4 mg/kg and the ED50 (Mus musculus [5]) was 75.4 mg/kg. The ED50 (Mus musculus [1]) was 19 mg/kg, the TD50 [6] was 584 mg/kg and the ED50 (Mus musculus [2]) was 6.7 mg/kg.
`C[C@@H](NCc1ccc(Cc2ccccc2)cc1)C(N)=O` gave an ED50 (Mus musculus [1]) of 15.7 mg/kg, a TD50 [6] of 752 mg/kg and an ED50 (Mus musculus [2]) of 22.5 mg/kg.
Molecule `C[C@@H](NCc1ccc(OCc2ccccc2Cl)cc1)C(N)=O` has an ED50 (Mus musculus [1]) of 17.4 mg/kg, a TD50 [6] of 525 mg/kg and an ED50 (Mus musculus [2]) of 50.8 mg/kg.
In the case of `C[C@@H](NCc1ccc(OCc2ccco2)cc1)C(N)=O`, the ED50 (Mus musculus [1]) is reported as 116 mg/kg.
With `C[C@@H](NCc1ccc(OCc2ccccn2)cc1)C(N)=O` the ED50 (Mus musculus [1]) was 172 mg/kg.
`CNC(=O)[C@@H](CO)NCc1ccc(OCc2cccc(C)c2)cc1` gave an ED50 (Mus musculus [1]) of 41.3 mg/kg, a TD50 [6] of 1250 mg/kg and an ED50 (Mus musculus [2]) of 30.6 mg/kg.
Molecule `CNC(=O)[C@@H](CO)NCc1ccc(OCc2ccccc2C(F)(F)F)cc1` has an ED50 (Mus musculus [1]) of 85.6 mg/kg.
Molecule `CNC(=O)[C@@H](CO)NCc1ccc(OCc2cccc([N+](=O)[O-])c2)cc1` has an ED50 (Mus musculus [8]) greater than 400 mg/kg.
Work on `CNC(=O)[C@@H](CO)NCc1ccc(OCc2ccc(Cl)cc2)cc1` yielded an ED50 (Mus musculus [1]) of 216 mg/kg.
For `CNC(=O)[C@@H](CO)NCc1ccc(OCc2cccc(F)c2)cc1`, the ED50 (Mus musculus [3]) was 35.6 mg/kg, the ED50 (Mus musculus [4]) was 120 mg/kg and the ED50 (Mus musculus [5]) was greater than 250 mg/kg. The ED50 (Mus musculus [1]) was 25.1 mg/kg, the TD50 [6] was 915 mg/kg and the ED50 (Mus musculus [2]) was 13 mg/kg.
`C[C@@H](NCc1ccc(OCc2ccccc2F)cc1)C(N)=O` showed an ED50 (Mus musculus [1]) of 25.8 mg/kg, a TD50 [6] of 549 mg/kg and an ED50 (Mus musculus [2]) of 7 mg/kg.
With `CNC(=O)[C@@H](CO)NCc1ccc(OCc2ccccc2F)cc1` the ED50 (Mus musculus [1]) was 12.4 mg/kg, the TD50 [6] was 371 mg/kg and the ED50 (Mus musculus [2]) was 19.8 mg/kg.
Work on `CNC(=O)[C@@H](CCSC)NCc1ccc(OCc2ccccc2)cc1` yielded an ED50 (Mus musculus [11]) greater than 400 mg/kg.
For `CNC(=O)[C@@H](CO)NCc1ccc(OCc2cccc(OC)c2)cc1`, the ED50 (Mus musculus [1]) was 109 mg/kg.
In the case of `CN1C(=O)CN=C(c2ccccc2)c2cc(Cl)ccc21` [DIAZEPAM], the ED50 (Mus musculus [3]) is reported as 0.62 mg/kg, the ED50 (Mus musculus [4]) is reported as 0.52 mg/kg and the ED50 (Mus musculus [5]) is reported as 0.58 mg/kg. It also gave an ED50 (Mus musculus [1]) of 0.29 mg/kg, a TD50 (Mus musculus [9]) of 6.8 mg/kg and an ED50 (Mus musculus [2]) of 1.2 mg/kg.
In the case of `CC[C@@H](NCc1ccc(OCc2ccccc2)cc1)C(N)=O`, the ED50 (Mus musculus [1]) is reported as 55 mg/kg, the TD50 [6] is reported as 277 mg/kg and the ED50 (Mus musculus [2]) is reported as 7.2 mg/kg.
For `C[C@@H](NCc1ccc(OCc2ccncc2)cc1)C(N)=O`, the ED50 (Mus musculus [12]) was greater than 400 mg/kg.
With `C[C@H](NCc1ccc(OCc2ccccc2Cl)cc1)C(N)=O` the ED50 (Mus musculus [13]) was 18.4 mg/kg.
For `CCOC(=O)CNCc1ccc(OCc2cccc(Cl)c2)cc1`, the ED50 (Mus musculus [14]) was greater than 400 mg/kg.
In the case of `C[C@@H](NCc1ccc(OCc2ccsc2)cc1)C(N)=O`, the ED50 (Mus musculus [1]) is reported as 114 mg/kg.
Molecule `C[C@@H](NCc1ccc(OCC2CC2)cc1)C(N)=O` has an ED50 (Mus musculus [1]) of 124 mg/kg.
Molecule `CCCCC(C)NCC(N)=O` (stereo not given) has an ED50 (Mus musculus [1]) of 640 mg/kg.
Work on `CNC(=O)CNCc1ccc(OCc2cccc(Cl)c2)cc1` yielded an ED50 (Mus musculus [1]) of 30.5 mg/kg and an ED50 (Mus musculus [2]) of 48.6 mg/kg.
Molecule `C[C@@H](NCc1ccc(-c2ccccc2)cc1)C(N)=O` has an ED50 (Mus musculus [1]) of 231 mg/kg.
